This note sets out measurements from ChEMBL document CHEMBL4004801, “Bioactive Constituents from the Termite Nest-Derived Medicinal Fungus Xylaria nigripes” (J Nat Prod, 2017).

pIC50: −log10 of the molar value.

Data set [1] has as its system BV-2. The experiment in a line: Inhibition of LPS-induced iNOS expression in mouse BV2 cells at 20 uM pretreated for 15 mins followed by LPS-stimulation after 24 hrs by western blot analysis relative to control. Type of data set: functional. In outline: (§1)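 BV-2 cells at 80% confluence, serum-free medium for 24 h. Cells given DMSO or compound, then LPS 150 ng/mL for 24 h. Lysate supernatants run on SDS-PAGE, blotted to PVDF, probed with anti-COX-2 or anti-iNOS and HRP secondary, detected by ECL. Protein levels expressed as fold of control. Mean ± SD of three experiments.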
(In general: A western blot detects proteins with antibodies after separation by electrophoresis.)

For data set [2], the system named is BV-2. The experiment in a line: Inhibition of LPS-induced COX-2 expression in mouse BV2 cells at 20 uM pretreated for 15 mins followed by LPS-stimulation after 24 hrs by western blot analysis relative to control. The data set is classed as functional. The method in brief:
as §1

Data set [3] in a line: Cytotoxicity against mouse BV2 cells assessed as cell viability at 20 uM after 24 hrs by MTT assay relative to control. The data set is classed as cell-based, BV-2. The note with it: read-out: Activity. In outline:
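BV-2 cells grown in DMEM with 10% heat-inactivated FBS at 37 °C under 5% CO2. Medium switched to 0.5% FBS at 85% confluence before treatment. Viability measured after 24 h compound exposure by colorimetric MTT reduction. Mean ± SD of three individual experiments.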
Background: Tetrazolium assays rely on reduction of a dye to a coloured formazan, in cell work by metabolically active cells.

In data set [4] the test system is BV-2. The experiment in a line: Inhibition of LPS-induced iNOS expression in mouse BV2 cells pretreated for 15 mins followed by LPS-stimulation after 24 hrs by western blot analysis. Type of data set: functional, cell-based. In outline: (§2)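 Western blot in BV-2 microglia after serum-free conditioning for 24 h. Compound given at 2, 5, 10 and 20 μM, then LPS 150 ng/mL for 24 h. iNOS and COX-2 detected by ECL and expressed relative to control. IC50 calculated from the concentration–response data.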

Data set [5] has as its system BV-2. The experiment in a line: Inhibition of LPS-induced COX-2 expression in mouse BV2 cells pretreated for 15 mins followed by LPS-stimulation after 24 hrs by western blot analysis. The data set is classed as functional, cell-based. The method in brief: as §2
The subject of data set [6] is BV-2. The data set can be described thus: Inhibition of LPS-induced nitric oxide production in mouse BV2 cells pretreated for 30 mins followed by LPS-stimulation after 24 hrs by Griess assay. Type of data set: functional, cell-based. In outline:
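BV2 cells seeded at 5 × 10^5 per well for 16 h, then moved to phenol red-free DMEM. Cells pretreated 30 min with vehicle or compound (2, 10, 20, 40 μM), then given LPS 150 ng/mL for 24 h. Supernatant nitrate reduced with nitrate reductase and cofactors for 1 h at RT in the dark. Griess A and B added for 20 min, then A550 read. Nitrite obtained by regression against NaNO2 standards, and IC50 derived. Curcumin used as positive control.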
Background: Nitrite, measured by Griess reagent, commonly stands in for NO production.

Turning to `C=C(C)[C@@H]1Cc2cc(C=O)ccc2O1`, the “fold change (FC)” value was 3 with BV-2 [1] and 4.2 with BV-2 [2].
As to `CC1=C2[C@@H](C=C3C=CC[C@H](C)[C@@]3(C)[C@H]2O)OC1=O`, the “fold change (FC)” value in the data set with BV-2 [1] is listed as 4.5; in the data set on BV-2 [2], 4.9. The viability at 24 h, 20 µM in data set [3] stood at 79.3%.
On to `C=C(C=O)[C@@H]1C[C@@]2(C)C(=C[C@H]1O)CCC[C@@H]2C`, for which the viability at 24 h, 20 µM in data set [3] amounted to 44.6%.
Regarding `C=C(C)[C@@H]1Cc2cc(CO)ccc2O1`, the figures for the “fold change (FC)” value with BV-2 [1] and in the data set on BV-2 [2] were 1.9 and 2.4, respectively. Further, in data set [3], the viability at 24 h, 20 µM amounted to 85.9%. Further, the results for the negative logarithm of the IC50 (pIC50) in the data set on BV-2 [4], with BV-2 [5] and with BV-2 [6] were 4.94, 4.90 and 4.47, respectively. Besides, the inhibition result in the data set on BV-2 [4] and in the data set on BV-2 [5] was “Dose-dependent effect” in each case.
With `CCCCC1OC(=O)c2c(O)cccc21` (configuration not stated), the “fold change (FC)” value with BV-2 [1] came out at 4.3; with BV-2 [2] it was 6.5.
With `C=C1CO[C@@H]2C=C3CCC[C@H](C)[C@@]3(C)C[C@@]12O`, the “fold change (FC)” value with BV-2 [1] is on record as 1.8; in the data set with BV-2 [2], 2.1. Besides, in data set [3], the viability at 24 h, 20 µM turned out to be 87.7%. Also, the pIC50 (usually the IC50 on a negative log10 scale, so that one unit is a factor of ten) was 5.09 in the data set with BV-2 [4], 4.78 with BV-2 [5] and 4.66 in the data set on BV-2 [6]. For the same compound, the inhibition entry with BV-2 [4], in the data set on BV-2 [5] and in the data set with BV-2 [6] was “Dose-dependent effect” in each case.
As for `O=C1C[C@H](O)Cc2cc(O)cc(O)c21`, the figures for the “fold change (FC)” value in the data set with BV-2 [1] and with BV-2 [2] were 2.9 and 4.9, respectively.
For the compound `C=C(C=O)[C@@H]1C[C@@]2(C)C(=CC1=O)CCC[C@@H]2C`, the viability at 24 h, 20 µM in data set [3] came to 46.1%.
In the case of `COc1cc(/C=C/C(=O)CC(=O)/C=C/c2ccc(O)c(OC)c2)ccc1O` [CURCUMIN], the pIC50 with BV-2 [6] is 5.35.
On to `CC1=C2[C@@H](C=C3CCC[C@H](C)[C@@]3(C)[C@H]2O)OC1=O`, for which the “fold change (FC)” value was determined as 3.2 with BV-2 [1] and 6.4 with BV-2 [2]. For the same compound, the viability at 24 h, 20 µM in data set [3] is 90.2%.
With `C=C(CO)C1=C[C@@]2(C)C(=CC1=O)CCC[C@@H]2C`, the figures for the “fold change (FC)” value in the data set on BV-2 [1] and in the data set with BV-2 [2] were 3.6 and 3.7, respectively. In addition, the viability at 24 h, 20 µM in data set [3] was 73.8%.
For the compound `CCCCCc1cccc(O)c1CO`, the results for the “fold change (FC)” value in the data set with BV-2 [1] and with BV-2 [2] were 3.4 and 5.6, respectively.
